Assay [1] concerns the target T1, Histamine H3 receptor (Cavia porcellus, UniProt Q9JI35). Briefly: In vitro binding affinity for histamine H3 receptor was determined in guinea-pig cerebral cortex using [3H](R)-alpha-methylhistamine. It counts as tissue-based.
Assay [2] addresses Histamine H3 receptor (Cavia porcellus) (UniProt Q9JI35). Description: Tested in vitro against histamine H3 receptor mediated inhibition of cholinergic neurogenic contractions in isolated guinea pig ileum. The assay is classed as functional, tissue-based. The method, boiled down:
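Electrically stimulated guinea-pig ileum, where H3 receptors mediate inhibition of cholinergic neurogenic contractions. Agonist was (R)-α-methylhistamine. pKB ± SEM was estimated from single shifts of the agonist concentration-effect curve in at least four separate tissues, for compounds acting as surmountable antagonists. Compounds were given as dihydrochloride salts.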

The target in assay [3] is T1, Histamine H3 receptor. Description: In vitro binding affinity towards histamine H3 receptor was determined in guinea-pig cerebral cortex using [3H](R)-alpha-methylhistamine.

Molecules are shown by their SMILES.

This note sets out measurements from ChEMBL document CHEMBL1133103, “Design, synthesis, and structure-activity relationships of novel non-imidazole histamine H(3) receptor antagonists” (J Med Chem, 2000).

Sequence of Histamine H3 receptor (Cavia porcellus) (Q9JI35 whole entry): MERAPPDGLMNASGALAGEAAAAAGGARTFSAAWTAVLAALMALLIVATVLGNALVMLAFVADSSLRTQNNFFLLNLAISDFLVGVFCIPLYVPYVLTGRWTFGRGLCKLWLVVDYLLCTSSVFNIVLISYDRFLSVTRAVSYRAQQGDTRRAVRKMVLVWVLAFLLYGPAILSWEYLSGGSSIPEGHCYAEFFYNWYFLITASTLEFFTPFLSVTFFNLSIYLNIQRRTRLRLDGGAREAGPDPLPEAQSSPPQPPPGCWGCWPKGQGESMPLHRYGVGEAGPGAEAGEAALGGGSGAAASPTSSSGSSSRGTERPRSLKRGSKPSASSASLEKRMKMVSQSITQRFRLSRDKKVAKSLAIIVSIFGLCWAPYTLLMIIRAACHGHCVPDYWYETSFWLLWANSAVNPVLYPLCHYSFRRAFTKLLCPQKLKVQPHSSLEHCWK
T1 sequence (Q9JI35 whole entry): as above

By Ki is commonly meant the equilibrium dissociation constant of an inhibitor or competing ligand from its target. Lower therefore signals higher affinity. One may read the pKB as −log10 of the KB, conventionally taken in molar units. A low value points to a high KB. As to `N=C(NCCCCCN1CCCCCC1)NCC12CC3CC(CC(C3)C1)C2`, the inhibition constant Ki on Histamine H3 receptor [1] was 7.94 nM. In addition, the pKB in assay [2] was 7.84. Consider `N=C(NCCCCN1CCCC1)NCc1ccc(Cl)cc1`, for which the affinity at Histamine H3 receptor [1], expressed as Ki, was 5.13 nM. In addition, in assay [2], the negative logarithm of the KB (pKB) was 7.32. The like results for `CN(C)CCCSC(=N)N` were, in that order, 47.9 nM and 5.93. Molecule `COc1ccc(C/N=C(\N)NCCCN2CCCC2)cc1` had a Ki on Histamine H3 receptor [1] of 83.2 nM. Also, in assay [2], the pKB came to 6.08.

As to `N=C(N)N(CCCCCCCN1CCCC1)Cc1ccc(Cl)cc1`, the Ki at Histamine H3 receptor [1] is 2 nM. In assay [2], the pKB was found to be 8.38. For `S=C(NCCCN1CCCC1)NCc1ccc(Cl)cc1` the same measures were 407 nM and 5.66. `N=C(N)N(CCCCCN1CCCC1)Cc1ccc(Cl)cc1`: at Histamine H3 receptor [1], the Ki was 1.07 nM. The molecule further had a pKB in assay [2] of 7.91. For `CN(C)CCCNS(=O)(=O)c1ccc2ccccc2c1` the same measures were 1000 nM and 5.52.

Molecule `N=C(NCCCCN1CCCC1)NCCc1ccc(Cl)cc1` gave a Ki at Histamine H3 receptor [1] of 6.76 nM. In assay [2], the pKB is 6.24. For `N=C(NCCCCCN1CCCC1)NCc1ccc(Cl)cc1` the same measures were 5.37 nM and 7.3.

Take `N=C(NCCCN1CCCC1)NCc1ccc(I)cc1`: affinity at Histamine H3 receptor [1] was put at a Ki of 53.7 nM. The molecule further came in with a pKB in assay [2] of 6.43. The like results for `N=C(NCCCCCN1CCCC1)NCC1CCCCC1` were, in that order, 1.41 nM and 7.52. The like results for `O=S(=O)(Cc1ccc(Cl)cc1)NCCCN1CCCC1` were, in that order, 537 nM and 6.24. Molecule `N=C(N)N(CCCCN1CCCC1)Cc1ccc(Cl)cc1` had an inhibitory constant (Ki) at Histamine H3 receptor [1] of 7.94 nM. Moreover, the pKB in assay [2] turned out to be 7.34. The like results for `N=C(NCCCN1CCCC1)NCc1ccc(C(F)(F)F)cc1` were, in that order, 100 nM and 6.1.

The molecule `N=C(NCCCN1CCCC1)NCc1ccccc1Br` had a Ki at Histamine H3 receptor [1] of 42.7 nM. Besides, the pKB in assay [2] is 6.27. The like results for `O=S(=O)(NCCCN1CCCC1)NCc1ccc(Cl)cc1` were, in that order, 229 nM and 6.21. `N=C(N)N(CCCCCCN1CCCC1)Cc1ccc(Cl)cc1` gave a Ki on Histamine H3 receptor [1] of 4.17 nM. The molecule further returned a pKB in assay [2] of 8.39. The like results for `N=C(NCCCCCN1CCCCCCC1)NCC12CC3CC(CC(C3)C1)C2` were, in that order, 30.2 nM and 7.37. Turning to `N=C(NCCCN1CCCC1)NCc1ccc(Br)cc1`, the Ki on Histamine H3 receptor [1] is 4.68 nM. The same molecule registered a pKB in assay [2] of 6.45. For `N=C(NCCCCCN1CCCC1)NCC12CC3CC(CC(C3)C1)C2` the same measures were 3.55 nM and 7.9. For `O=S(=O)(NCCCN1CCCC1)c1ccc2ccccc2c1` the same measures were 324 nM and 5.96. The molecule `O=[N+]([O-])c1ccc(OCCCCCN2CCCC2)cc1` had a Ki on Histamine H3 receptor [3] of 39 nM. The molecule `N=C(NCCCCCN1CCCCC1)NCC12CC3CC(CC(C3)C1)C2` showed a Ki at Histamine H3 receptor [1] of 10.7 nM. Moreover, the pKB in assay [2] is 8.14.

`N=C(NCCCCCN1CCCC1)NCC1CCCCCC1`: the Ki on Histamine H3 receptor [1] was 3.55 nM. This molecule registered a negative logarithm of the KB (pKB) in assay [2] of 7.67. For `N=C(NCCCCCN1CCCC1)NCCc1ccc(Cl)cc1` the same measures were 7.59 nM and 7.06. For `N=C(NCCCN1CCCC1)Nc1ccc(Cl)cc1` the same measures were 53.7 nM and 6.03. The like results for `N=C(NCCCN1CCCC1)NCc1ccccc1` were, in that order, 20 nM and 6.2.

In turn, `N=C(NCCCN1CCCC1)NCc1ccc(Cl)cc1` showed an inhibition constant Ki on Histamine H3 receptor [1] of 56.2 nM. Moreover, the pKB in assay [2] came to 6.42. In turn, `N=C(NCCCN1CCCC1)NCCc1ccc(Cl)cc1` gave an inhibitory constant (Ki) on Histamine H3 receptor [1] of 0.933 nM. This molecule had a negative logarithm of the KB (pKB) in assay [2] of 6.68.

For `N=C(N)N(CCCCCCCCN1CCCC1)Cc1ccc(Cl)cc1`, affinity on Histamine H3 receptor [1] was put at a Ki of 4.68 nM. Further, the pKB in assay [2] is 8.09. The molecule `O=[N+]([O-])c1ccc(OCCCN2CCC(Nc3nc4ccccc4s3)CC2)cc1` gave a Ki on Histamine H3 receptor [1] of 6.31 nM. On to `N=C(NCCCN1CCCC1)NCc1cccc(Br)c1`, for which the Ki at Histamine H3 receptor [1] was 25.7 nM. The molecule also returned a pKB in assay [2] of 6.46.
